Screens: PubChem BioAssay, The Scripps Research Institute Molecular Screening Center
This is a sample that favours compounds with a hit; in the whole collection about 2.7% have one here.
pPAFAH FP inh: inhibitors of human plasma PAF acetylhydrolase (pPAFAH); recombinant pPAFAH, FP-rhodamine probe fluorescence polarization; 1.5% of 330,000 active; inhibition, % at 3.39 µM;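 active means inhibition above the mean inhibition across the screen plus 3 SD, cut at about 25% in these data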;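 further: inhibitors block binding of the rhodamine activity-based probe so polarization drops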
PAFAH1B3 FP inh: inhibitors of human PAFAH1B3; Q15102; recombinant PAFAH1B3, FP-rhodamine probe, fluorescence polarization; inhibition, % at 3.39 µM; 0.28% of 340,000 active; AID 492972;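 active means inhibition above the screen-wide average of all tested compounds plus 3 SD, cut at about 25% in these data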
PAFAH2 inh: inhibitors of human PAFAH2; 0.99% of 340,000 active; recombinant PAFAH2, FP-rhodamine activity probe, fluorescence polarization; inhibition, % at 3.39 µM;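 active means inhibition above the mean over all tested compounds plus 3 SD, cut at about 30% in these data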;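 further: inhibitors block probe labeling of enzyme so polarization drops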
ARFGAP1 inhibitor: inhibitors of rat ARFGAP1. Q62848. Arfgap1-stimulated ARF1 GTP hydrolysis, GDP FP detection. inhibition, % at 16.5 µM. 0.26% of 360,000 active. AID 651572;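 active means inhibition above a per-plate limit, mean inhibition of low control wells plus 3 SD, cut at about 25% in these data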
Target sequence (Q62848 1-136 limits assumed): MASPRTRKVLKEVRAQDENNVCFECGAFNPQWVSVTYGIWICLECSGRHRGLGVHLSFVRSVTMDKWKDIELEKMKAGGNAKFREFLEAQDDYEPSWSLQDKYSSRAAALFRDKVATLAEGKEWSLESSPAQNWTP
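material = rat Arfgap1 catalytic domain, aa 1-136 | also added = human ARF1(Δ1-17)-GTP substrate | compound dosing = one concentration, 16.5 µM, DMSO 1.26% | times = GTP hydrolysis reaction 2 h at 25 °C | measured by = FP, GDP Alexa 633 tracer displaced from anti-GDP antibody, 620/688 nm | evaluation = percent inhibition of Arfgap1-stimulated GTP hydrolysis | replication = single well per compound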
ASAP1 inh: inhibitors of human ASAP1 ArfGAP activity; Q9ULH1; ASAP1-stimulated ARF1 GTP hydrolysis, GDP FP detection; inhibition, % at 16.5 µM; 0.19% of 360,000 active; in the data active means inhibition above about 25%
Target sequence (Q9ULH1 325-724 limits assumed): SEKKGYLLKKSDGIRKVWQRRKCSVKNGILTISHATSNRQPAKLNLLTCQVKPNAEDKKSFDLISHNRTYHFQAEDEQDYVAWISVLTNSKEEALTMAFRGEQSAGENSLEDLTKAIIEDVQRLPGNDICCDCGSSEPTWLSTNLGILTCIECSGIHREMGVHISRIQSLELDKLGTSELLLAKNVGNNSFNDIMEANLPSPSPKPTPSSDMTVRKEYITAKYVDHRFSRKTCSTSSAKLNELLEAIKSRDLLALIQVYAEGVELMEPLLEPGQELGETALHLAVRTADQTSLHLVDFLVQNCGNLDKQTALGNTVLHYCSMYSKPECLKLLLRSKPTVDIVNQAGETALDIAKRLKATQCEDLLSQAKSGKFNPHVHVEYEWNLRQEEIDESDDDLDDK
PAFAH1B2 FP inh: PAFAH1B2 (human) inhibition. P68402. AID 492953. recombinant PAFAH1B2, FP-rhodamine activity probe, fluorescence polarization. 1.2% of 340,000 active. inhibition, % at 3.39 µM;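 active means inhibition above the mean of all tested compounds plus 3 SD, cut at about 24% in these data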
pPAFAH FP conf: pPAFAH (human) inhibition, confirmed; shares compounds with pPAFAH FP inh; recombinant pPAFAH, FP-Rh probe fluorescence polarization; inhibition, % at 3.39 µM; 72% of 2,300 active;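 active means mean inhibition of the triplicate above the hit cutoff set for the earlier primary screen, cut at about 25% in these data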
Of the large screens only hits and unclear results are named; the others gave an inactive call (follow-up assays come after a bar, where shown).

C[C@@H]1C=CCCO[C@]12C(=O)N(Cc1ccc(Br)cc1)c1ccccc12	none (no result: pPAFAH FP inh, PAFAH1B3 FP inh, PAFAH2 inh, PAFAH1B2 FP inh)
COc1cccc(NC(=O)Nc2cc(C(=O)NCC3CCCO3)ccc2N2CC3CC(C2)c2cccc(=O)n2C3)c1 (stereo not drawn)	pPAFAH FP inh 62.4 | pPAFAH FP conf 61.2
N=C1SC(c2ccccc2)C(=O)N1c1ncc(Cc2ccccc2Cl)s1 (stereo not drawn)	pPAFAH FP inh 58.3 | pPAFAH FP conf 71.0
O=[N+]([O-])c1ccc(/C=N/NS(=O)(=O)c2ccc(Cl)cc2)o1	none
Cn1cccc1/C=C1\SC(=S)N(NC(=O)c2ccccc2O)C1=O	none
C[C@@H]1CCCCO[C@H](CN(C)C)[C@H](C)CN([C@@H](C)CO)C(=O)c2cc(NC(=O)Nc3ccc(C(F)(F)F)cc3)ccc2O1	none (no result: pPAFAH FP inh, PAFAH1B3 FP inh, PAFAH2 inh, PAFAH1B2 FP inh)
O=C(O)CC(C(=O)O)N1C(=O)/C(=C/c2ccc(-c3nc4ccccc4s3)o2)SC1=S (stereo not drawn)	pPAFAH FP inh 65, PAFAH2 inh 34 | pPAFAH FP conf 42
O=C(N/N=C/c1coc2ccccc2c1=O)c1ccncc1	none (no result: pPAFAH FP inh)
N#CCN(CC#N)C(=O)C1c2ccccc2Oc2ccccc21	pPAFAH FP inh 62 | pPAFAH FP conf inactive
CC(C)(C)C(CO)NC(=O)c1ccc[nH]1 (stereo not drawn)	none
O=C(CCc1ccccc1)Nc1cc(C(=O)O)cc(C(=O)O)c1	none
O=C(COC(=O)c1ccccc1O)NCCCc1ccccc1	none
CC(C)=C1C(=O)NN(c2ccc(C)c(Cl)c2)C1=O	pPAFAH FP inh 58.6 | pPAFAH FP conf inactive
COC(=O)c1cc2c(c3c4cc(OC)ccc4n(S(C)(=O)=O)c13)C(=O)N(C)C2	none (no result: pPAFAH FP inh, PAFAH1B3 FP inh, PAFAH2 inh, PAFAH1B2 FP inh)
COC(=O)c1ccc(S(=O)(=O)NCc2ccco2)n1C	none
O=C(Nc1ccccc1)c1ccc2nc(-c3ccco3)c(-c3ccco3)nc2c1	pPAFAH FP inh 66 | pPAFAH FP conf inactive
CC(C)CC(=O)c1c(O)cc(O)c2c1OC1=C(C(=O)C(C)(C)C(=O)C1(C)C)C2CC(C)C (stereo not drawn)	none (no result: pPAFAH FP inh, PAFAH1B3 FP inh, PAFAH2 inh, PAFAH1B2 FP inh)
O=C(NCCc1ccccc1)c1ccc2c(=O)[nH]c3c(C(=O)NCC4CCCO4)sc(=S)n3c2c1 (stereo not drawn)	pPAFAH FP inh 70.7, PAFAH1B3 FP inh 30.2, PAFAH1B2 FP inh 49.6 | pPAFAH FP conf 83.9
CCN1CCN(C(=S)Nc2ccsc2C(=O)OC)CC1	pPAFAH FP inh 60 | pPAFAH FP conf inactive
COCCN=C1Sc2nc3ccc(C)cc3cc2CN1Cc1cccs1	pPAFAH FP inh 40.5 | pPAFAH FP conf 60.5
O=C(NCCCN1CCCC1)C1CCC(=O)N1C1CCCCC1 (stereo not drawn)	none
CCOC(=O)C1=CCC(c2ccc([N+](=O)[O-])cc2)N(S(=O)(=O)c2ccc(C)cc2)C1 (stereo not drawn)	none (no result: pPAFAH FP inh, PAFAH1B3 FP inh, PAFAH2 inh, PAFAH1B2 FP inh)
O=C(COC(=O)C1CC1)Nc1cccc(Cl)c1	none (no result: pPAFAH FP inh, PAFAH1B3 FP inh, PAFAH2 inh, PAFAH1B2 FP inh)
Cc1cc(/C=C2/SC(=S)N(c3cccc(Cl)c3)C2=O)c(C)n1-c1cccnc1	pPAFAH FP inh 39.4 | pPAFAH FP conf 36.9
COc1ccccc1-n1c(=O)c(C#N)c(-c2ccc([N+](=O)[O-])cc2)c2cc(C(=O)c3cc(F)ccc3O)cnc21	none
O=C(N/N=C1/CC2CCC1C2)c1cc2ccccc2cc1O (stereo not drawn)	pPAFAH FP inh 45.8 | pPAFAH FP conf inactive
O=S(=O)(Nc1ccc(-n2cccc2)cc1)c1ccc(Cl)c(Cl)c1	none
COC(=O)CC(=O)CC(NS(=O)(=O)c1ccc(C)cc1)c1ccccc1 (stereo not drawn)	none (no result: pPAFAH FP inh, PAFAH1B3 FP inh, PAFAH2 inh, PAFAH1B2 FP inh)
CC(=O)c1ccc(NC(=O)c2ccc3nc(-c4ccco4)c(-c4ccco4)nc3c2)cc1	pPAFAH FP inh 62 (no result: ARFGAP1 inhibitor, ASAP1 inh) | pPAFAH FP conf 50
CC(NC(=O)COC(=O)COc1ccc(Cl)cc1)c1ccccc1 (stereo not drawn)	none
O=C(Cn1c(=O)n(Cc2ccco2)c(=O)c2c3c(sc21)CCCCC3)Nc1ccccc1	none
NC(=O)c1ccc(-n2nnnc2SCC(=O)c2ccc(O)c(O)c2)cc1	pPAFAH FP inh 37 | pPAFAH FP conf 67
